Bioassay records as filed in PubChem.
CAL PDZ FP-1: untagged CAL PDZ binding inhibitors, primary screen, biochemical, fluorescence polarization, HTS; Golgi-associated PDZ and coiled-coil motif-containing protein (Homo sapiens), Q9HD26; purified CAL PDZ, TMR-peptide fluorescence polarization, 1 h; inhibition, % at 24.9 µM; 0.92% of 300,000 active;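 active = mean inhibition of at least 30% with at least half of replicates also reaching 30%; inconclusive = no clear call, values can overlap the other calls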;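 note: 0% = DMSO neutral control and 100% = excess unlabeled competitor peptide PRC23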
AI-2 QS modul: Vibrio harveyi AI-2 quorum sensing modulators, primary screen, JMH597 strain, luminescence/OD600 ratio; Vibrio harveyi JMH597 AI-2 luminescence/OD600 ratio, 9 h; active compounds read low; strain lacks LuxN and CqsS sensors; 0 = neutral-control median; activity change, % at 7.5 µM; 0.4% of 300,000 active; in the data active = activity change below about -75%, passing the limit was not always enough; inconclusive = no clear call, values can overlap the other calls;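 note: luminescence divided by OD600 gain over 9 h not by final OD600 alone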
ARNT-TACC3 inh: disruptors of ARNT/TACC3 protein interaction, primary screen, biochemical, AlphaScreen, single concentration; AlphaScreen His-ARNT PAS-B/GST-TACC3 binding, luminescence; TACC3 fragment carries E629A point mutation; 0.66% of 390,000 active; AID 623870, 2012; inhibition, % at 9.99 µM; Transforming acidic coiled-coil-containing protein 3 (Homo sapiens), Q9Y6A5;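 active = mean inhibition of replicates at least 50% and at least half of replicates each reaching 50%; inconclusive = half or more replicates reach 50% but mean below 50%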;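 note: 0% = complete ARNT plus TACC3 wells and 100% = ARNT alone without TACC3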
Rce1 inhib: yeast Rce1p protease inhibitors, primary screen, biochemical, fluorescence, cell-free homogeneous. CAAX prenyl protease 2 (Saccharomyces cerevisiae (strain ATCC 204508 / S288c)), Q03530. yeast membranes, quenched prenylated peptide cleavage fluorescence. calls only. 0.27% of 290,000 active;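 active = fall in fluorescence gain of 50% or more versus controls, with final raw signal at or below 3038400; inconclusive = same 50% fall but final raw signal above 3038400; inactive = fall in fluorescence gain under 50%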;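 note: plate controls were neutral control wells for no effect and wells lacking membranes for full effect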
Target sequence (Q03530 whole entry, looked up): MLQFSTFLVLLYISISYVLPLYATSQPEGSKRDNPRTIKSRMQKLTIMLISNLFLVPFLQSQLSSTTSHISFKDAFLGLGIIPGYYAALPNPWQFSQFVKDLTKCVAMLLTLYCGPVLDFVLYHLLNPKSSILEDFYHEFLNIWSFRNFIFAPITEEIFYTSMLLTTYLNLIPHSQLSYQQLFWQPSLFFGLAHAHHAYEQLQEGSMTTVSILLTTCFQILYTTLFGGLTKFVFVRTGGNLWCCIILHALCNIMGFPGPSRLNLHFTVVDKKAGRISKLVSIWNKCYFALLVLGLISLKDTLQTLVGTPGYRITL
CAL PDZ FP-2: CAL PDZ peptide-binding inhibitors, primary screen, biochemical, fluorescence polarization, Cer-tagged CAL PDZ, HTS | Golgi-associated PDZ and coiled-coil motif-containing protein (Homo sapiens), Q9HD26 | purified CAL PDZ, TMR-peptide fluorescence polarization, 1 h | inhibition, % at 20 µM | AID 504414, 2011 | 0.02% of 330,000 active;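 active = highest replicate inhibition of at least 40%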;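 note: plate controls were DMSO neutral control wells for no effect and unlabeled competitor peptide control wells for full effect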
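Assay system – tagged CAL PDZ protein CerCALP, purified · Timing – 1 h at RT · Compound – single point, 20 µM · Measured by – fluorescence polarization from S- and P-plane intensities, G-factor corrected · Evaluation – inhibition from polarization loss · Probe or stimulus – TMR reporter peptide T*-PRC34 · Buffer or medium – pH 7.4 phosphate-saline buffer, reducing agent, detergent, IgG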
JMH597 growth: Vibrio harveyi growth inhibition, confirmation, counter-screen for AI-2 quorum sensing project, JMH597 strain, OD600 absorbance. 1% of 750 active. AID 2726, 2010. 9 h; lacks LuxN and CqsS sensors. shares compounds with AI-2 QS modul. growth inhibition, % at 7.5 µM;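 active = every replicate shows growth inhibition above 50%; inconclusive = at least half, but not all, replicates pass that cutoff; inactive = fewer than half of replicates pass it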
BB721 lum counter: luminescence inhibition in constitutive-on V. harveyi, confirmation, counter-screen for LuxS inhibitor project, strain BB721, luminescence readout. 95% of 750 active. shares compounds with AI-2 QS modul. Vibrio harveyi BB721 luminescence, 9 h. inhibition, % at 7.5 µM. AID 2727, 2010;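 active = inhibition above about 80% in every replicate, not just on average, limit read from the data; inconclusive = at least half of replicates past the limit, but not all; inactive = fewer than half of replicates past the limit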
BB721 growth rt: growth inhibition of V. harveyi BB721, confirmation, cytotoxicity control for AI-2 quorum sensing inhibitors, strain BB721, absorbance OD600; shares compounds with AI-2 QS modul; Vibrio harveyi BB721 growth, 9 h; growth inhibition, % at 7.5 µM; 3% of 750 active; AID 2728, 2010;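 active = every replicate shows growth inhibition above 50%; inconclusive = at least half but not all replicates above 50% inhibition; inactive = under half of replicates above 50% inhibition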
JMH597 AI-2 mod: Vibrio harveyi AI-2 signaling luminescence modulation – JMH597 strain, confirmation; Vibrio harveyi JMH597 AI-2 quorum sensing luminescence, 9 h; luxN and CqsS knockout, AI-2 only; 97% of 750 active; inhibition, % at 7.5 µM; shares compounds with AI-2 QS modul;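 active = every replicate shows more than 75% inhibition of signal versus neutral control wells; inconclusive = half to three quarters of replicates exceed 75% inhibition; inactive = fewer than half of replicates exceed 75% inhibition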
ARNT Alpha ctr: AlphaScreen signal interference compounds, dose response, artefact control for ARNT-TACC3 interaction inhibitor project, biochemical, luminescence, cherry-pick; AC50, µM (titrated, usually from 68 µM), without a hit: at the highest dose activity change, negative = signal decrease; 50% of 1,200 active; shares compounds with ARNT-TACC3 inh; His-ARNT PASB-GST AlphaScreen artifact counter-screen;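 active = every separate test run was called active for a drop in luminescence, with AC50 within twice the top valid dose, actives reach about 71 µM in these data; inconclusive = the separate test runs disagree in their calls; inactive = all runs inactive, including signal change in the wrong direction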
Active calls of the source: *; i = inactive; ? = inconclusive; nt = no result shown; + = active, no number; [ ] = dose if it differs, or a comment. Compounds with a hit are over-represented: about 1.7% of the library has one in this group of screens.

SMILES	CAL PDZ FP-1	AI-2 QS modul	ARNT-TACC3 inh	Rce1 inhib	CAL PDZ FP-2	JMH597 growth	BB721 lum counter	BB721 growth rt	JMH597 AI-2 mod	ARNT Alpha ctr
O=C(OC1CCCCC1)c1ccc(NC(=O)c2ccco2)cc1	7	-79*	-4	i	-2	25	85*	?	90*	nt
Cc1[nH][nH]c(=O)c1C(c1c(C)[nH][nH]c1=O)c1cn(Cc2cccc3ccccc23)c2ccccc12	-2	nt	26*	nt	0	nt	nt	nt	nt	46µM*
Cn1c(=O)c2c(n3cnnc13)-c1ccccc1CC21CCCC1	-2	3	-9	i	-2	nt	nt	nt	nt	nt
Cc1cc(C(=O)NNC(=O)Nc2cccc(C(F)(F)F)c2)no1	-3	-90*	nt	i	0	-7	98*	-14	98*	nt
Cc1ccccc1Nc1nc(N)nc(CN(C)Cc2ccccc2Cl)n1	-1	-2	57*	i	-3	nt	nt	nt	nt	-30%
CCOC(=O)c1ccc(S(=O)(=O)NNC(=O)c2cccc(N(C)C)c2)cc1	0	29	-11	i	-2	nt	nt	nt	nt	nt
COc1cccc(CNc2cnc3ccccc3c2)c1O	2	-57	20	i	-2	nt	nt	nt	nt	nt
CN(CC(=O)Nc1ccc(C#N)cc1)Cc1ccc(Cl)cc1	0	1	9	i	-1	nt	nt	nt	nt	nt
CC(C)(C)c1ccc(OCC(O)CN2CCc3ccccc3C2)cc1 (centres undefined)	nt	-82*	nt	nt	nt	16	81*	1	88*	nt
CNC[C@H]1Oc2cc(-c3ccccc3F)ccc2S(=O)(=O)N([C@@H](C)CO)C[C@H]1C	nt	nt	9	nt	nt	nt	nt	nt	nt	nt
Oc1cccc(CN2CCOCC2)c1O	13	nt	15*	nt	0	nt	nt	nt	nt	-1%
CC1(c2ccccc2)NC(=O)N(CC(=O)Nc2cccc(C#N)c2)C1=O (centres undefined)	-1	-95*	-9	i	-1	-21	97*	-3	98*	nt
O=C(Nc1ccc(N2CCN(C(=O)c3ccco3)CC2)c(Cl)c1)c1cc2ccccc2o1	-4	23	-6	i	-1	nt	nt	nt	nt	nt
CN(Cc1ccccc1)C(=O)c1[nH]cnc1C(=O)Nc1nccs1	-5	nt	55*	nt	-1	nt	nt	nt	nt	-30%
C#Cc1cccc(NC(=O)c2ccc(Cl)cc2Cl)c1	-3	18	-3	i	-1	nt	nt	nt	nt	nt
Clc1nssc1=Nc1nncs1	-2	nt	36*	nt	0	nt	nt	nt	nt	-15%
O=C(N/N=C/c1cc(Cl)cc(Cl)c1O)c1ccncc1	0	-85*	54*	i	-4	nt	nt	nt	nt	34µM*
O=C(O)COc1ccccc1/C=N/NC(=O)c1cc(-c2ccc(Cl)cc2)nc2ccccc12	-3	57	41*	i	-8	nt	nt	nt	nt	56µM*
Cc1ccc(C(=O)Nc2ccccn2)cc1S(=O)(=O)N1CCOCC1	7	32	3	i	-1	nt	nt	nt	nt	nt
Cc1cc(NC(=O)/C(C#N)=C\c2ccc(-c3ccc(SC(F)F)cc3)o2)n(-c2ccccc2)n1	-1	nt	2	nt	-1	nt	nt	nt	nt	nt
COc1cccc(NC(=O)CN(C)C(=O)CCNC(=O)c2ccccc2OC)c1	nt	nt	-3	nt	-1	nt	nt	nt	nt	nt
CCc1ccc(CN2CCCC(CNC(=O)c3cc(OC)cc(OC)c3)C2)cc1 (centres undefined)	nt	13	11	i	-1	nt	nt	nt	nt	nt
O=S(=O)(c1ccccc1)c1nc(-c2ccco2)oc1Nc1ccccc1	6	8	+	i	0	nt	nt	nt	nt	62µM*
O=C(COC(=O)c1ccc(Br)o1)Nc1cccc(S(=O)(=O)N2CCCCC2)c1	4	nt	-10	nt	0	nt	nt	nt	nt	nt
CCOC(=O)c1c(C)[nH]c(C(=O)COC(=O)C2=NNC(=O)CC2)c1C	-3	14	3	i	0	nt	nt	nt	nt	nt
SMILES	CAL PDZ FP-1	AI-2 QS modul	ARNT-TACC3 inh	Rce1 inhib	CAL PDZ FP-2	JMH597 growth	BB721 lum counter	BB721 growth rt	JMH597 AI-2 mod	ARNT Alpha ctr
COc1ccccc1N1CCN(C(=O)c2cccc(N3C(=O)NC4CC3(C)Oc3c(OC)cccc34)c2)CC1 (centres undefined)	nt	-83*	-4	i	0	-7	-5	-14	6	nt
O=C1C(Cl)=C(NCCCN2CCOCC2)C(=O)c2ccccc21	-4	nt	15	nt	0	nt	nt	nt	nt	nt
Cc1ccc(-c2[nH]ncc2C(=O)c2ccc(Br)cc2)c(O)c1	12	-95*	6	i	0	14	97*	-5	98*	nt
O=C(NCCN1CCCCC1)c1cc(-c2ccccc2)on1	nt	nt	nt	nt	nt	nt	nt	nt	nt	5%[38 µM]
COc1ccc(CNC(=S)Nc2cccc(Cl)c2)cc1	nt	-84*	nt	i	nt	0	95*	7	95*	nt
O=C1COc2ccc(C(=O)COC(=O)Cc3ccccc3F)cc2N1	-2	-83*	8	i	-1	3	88*	0	91*	nt
O=C(O)CSc1cc(NS(=O)(=O)c2cccc([N+](=O)[O-])c2)c2ccccc2c1O	13	55	61*	i	28	nt	nt	nt	nt	-11%
CC(=O)Nc1ccc(S(=O)(=O)Nc2ccc3c(c2)OCCO3)cc1Cl	-2	-97*	0	i	0	5	99*	-35	100*	nt
COc1cccc(/C=N/NC(=O)c2ccc3nc[nH]c3c2)c1O	-15	13	63*	i	-2	nt	nt	nt	nt	-20%
O=C(N[C@H]1CC[C@@H](CCn2cc(-c3ccccn3)nn2)O[C@@H]1CO)c1ccccc1	nt	nt	77*	nt	nt	nt	nt	nt	nt	41µM*
Cc1c(NC(=O)c2cnn3c2NC(c2ccc(Br)cc2)CC3C(F)(F)F)c(=O)n(-c2ccccc2)n1C (centres undefined)	-7	17	2	i	-4	nt	nt	nt	nt	nt
